Data as given in ChEMBL document CHEMBL3045796, “Neonicotinoid insecticides: molecular features conferring selectivity for insect versus mammalian nicotinic receptors” (J Agric Food Chem, 2000).

How the values were obtained:
[1] = molecular target: Acetylcholine receptor subunit alpha (Homo sapiens, UniProt P02708+P07510+P11230+Q07001); experiment: Inhibition of [125I]alpha-BGT binding to alpha1 nicotinic acetylcholine receptor in Homo sapiens (human) TE671 cells co-expressing gammaalpha1deltabeta1 nicotinic acetylcholine receptor subunits
Acetylcholine receptor subunit alpha, sequence (P02708 whole entry, one chain of several): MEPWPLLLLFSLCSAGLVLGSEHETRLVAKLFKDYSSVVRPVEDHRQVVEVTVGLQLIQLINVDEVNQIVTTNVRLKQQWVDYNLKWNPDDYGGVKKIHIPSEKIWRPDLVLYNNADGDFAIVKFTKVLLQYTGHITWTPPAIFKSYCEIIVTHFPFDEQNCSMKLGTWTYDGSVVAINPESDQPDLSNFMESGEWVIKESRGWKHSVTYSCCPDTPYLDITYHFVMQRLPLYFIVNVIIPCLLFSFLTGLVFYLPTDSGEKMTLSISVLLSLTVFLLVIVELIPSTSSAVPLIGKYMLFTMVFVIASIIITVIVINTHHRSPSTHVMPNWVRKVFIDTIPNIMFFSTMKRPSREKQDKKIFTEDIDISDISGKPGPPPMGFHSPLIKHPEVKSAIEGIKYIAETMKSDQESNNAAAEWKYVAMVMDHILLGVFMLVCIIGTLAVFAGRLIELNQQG

[2] = Retention time under acidic conditions using H20/MeOH mobile phase containing 0.1% TFA (1:1) by HPLC method; type: physicochemical
How it was run: (§1)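 Reversed-phase HPLC at a flow rate of 0.7 mL/min, with a void volume of 2.46 min. Each retention time is the mean of three runs under that mobile-phase condition.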

[3] = molecular target: T1, Acetylcholine receptor subunit beta-like 2 (Drosophila melanogaster, UniProt P25162); experiment: Inhibition of [3H]IMI binding to Drosophila melanogaster neuronal acetylcholine receptor
T1 sequence (P25162 whole entry): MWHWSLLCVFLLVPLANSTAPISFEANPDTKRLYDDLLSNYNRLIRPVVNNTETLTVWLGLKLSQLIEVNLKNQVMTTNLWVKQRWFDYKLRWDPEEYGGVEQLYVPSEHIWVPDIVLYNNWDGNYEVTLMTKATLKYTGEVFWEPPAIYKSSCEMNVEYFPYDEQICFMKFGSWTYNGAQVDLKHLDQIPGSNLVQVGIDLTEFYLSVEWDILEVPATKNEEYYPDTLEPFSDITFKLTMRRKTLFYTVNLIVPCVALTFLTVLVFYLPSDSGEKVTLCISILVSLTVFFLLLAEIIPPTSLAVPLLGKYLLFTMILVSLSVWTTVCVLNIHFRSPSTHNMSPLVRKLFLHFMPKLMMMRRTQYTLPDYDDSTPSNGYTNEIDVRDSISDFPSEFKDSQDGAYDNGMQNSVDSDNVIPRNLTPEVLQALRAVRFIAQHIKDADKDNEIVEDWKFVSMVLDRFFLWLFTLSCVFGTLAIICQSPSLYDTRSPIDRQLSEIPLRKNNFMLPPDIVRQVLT

[4] = molecular target: Neuronal acetylcholine receptor subunit alpha-4 (Mus musculus, UniProt O70174); experiment: Inhibition of [3H]nicotine binding to alpha4 nicotinic acetylcholine receptor in Mus musculus (mouse) M10 cells co-expressing beta2 nicotinic acetylcholine receptor subunits; type: cell-based
Neuronal acetylcholine receptor subunit alpha-4, sequence (O70174 whole entry): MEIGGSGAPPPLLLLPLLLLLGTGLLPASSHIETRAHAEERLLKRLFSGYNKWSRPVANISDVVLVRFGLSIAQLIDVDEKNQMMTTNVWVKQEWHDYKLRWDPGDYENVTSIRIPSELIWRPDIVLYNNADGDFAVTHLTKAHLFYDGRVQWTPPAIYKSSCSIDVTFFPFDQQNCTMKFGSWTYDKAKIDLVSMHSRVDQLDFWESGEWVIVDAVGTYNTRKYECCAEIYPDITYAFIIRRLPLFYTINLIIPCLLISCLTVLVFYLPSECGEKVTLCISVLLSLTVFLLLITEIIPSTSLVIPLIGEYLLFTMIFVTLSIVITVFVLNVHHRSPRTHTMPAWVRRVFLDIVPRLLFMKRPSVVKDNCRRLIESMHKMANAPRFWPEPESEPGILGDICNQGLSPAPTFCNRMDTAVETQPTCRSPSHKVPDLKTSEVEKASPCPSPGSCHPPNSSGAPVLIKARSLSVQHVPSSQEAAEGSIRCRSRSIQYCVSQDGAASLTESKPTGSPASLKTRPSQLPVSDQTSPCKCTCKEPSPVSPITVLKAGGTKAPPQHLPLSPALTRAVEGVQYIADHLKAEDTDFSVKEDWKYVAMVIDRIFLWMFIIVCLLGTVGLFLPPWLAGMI

[5] = molecular target: Neuronal acetylcholine receptor subunit alpha-7 (Homo sapiens, UniProt P36544); experiment: Inhibition of [125I]alpha-BGT binding to alpha7 nicotinic acetylcholine receptor in Homo sapiens (human) SH-SY5Y cells
Neuronal acetylcholine receptor subunit alpha-7, sequence (P36544 whole entry): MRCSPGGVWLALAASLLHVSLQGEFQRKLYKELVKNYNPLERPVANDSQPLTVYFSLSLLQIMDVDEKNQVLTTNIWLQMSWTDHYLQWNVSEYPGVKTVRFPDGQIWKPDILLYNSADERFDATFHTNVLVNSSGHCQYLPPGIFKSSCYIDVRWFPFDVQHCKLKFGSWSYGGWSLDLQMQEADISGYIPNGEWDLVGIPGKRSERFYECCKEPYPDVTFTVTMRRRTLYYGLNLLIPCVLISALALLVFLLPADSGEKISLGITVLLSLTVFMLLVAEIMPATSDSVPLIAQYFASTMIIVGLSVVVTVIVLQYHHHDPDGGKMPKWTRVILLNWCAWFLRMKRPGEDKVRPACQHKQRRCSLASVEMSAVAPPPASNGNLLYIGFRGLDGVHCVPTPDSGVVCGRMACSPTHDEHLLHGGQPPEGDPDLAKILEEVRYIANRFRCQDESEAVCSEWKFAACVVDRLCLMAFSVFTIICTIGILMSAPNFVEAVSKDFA

[6] = Toxicity in ip dosed Mus musculus (mouse); type: organism-based; conditions: in vivo
[7] = Retention time under neutral conditions using H20/MeOH (1:1) mobile phase by HPLC method; type: physicochemical
How it was run: as §1

[8] = Retention time under basic conditions using 20 mM Na2HPO4 (pH9.9)/MeOH (1:1) mobile phase by HPLC method; type: physicochemical; conditions: buffer, pH 9.9
How it was run: as §1

Musca domestica = experiment: Toxicity against Musca domestica (house fly) dosed with compound through intra-thoracic injection pre-treated with 100 ug/g metabolic detoxification inhibitor O-propyl O-(2-propynyl)phenylphosphonate; type: functional
[9] = molecular target: Neuronal acetylcholine receptor subunit alpha-3 (Homo sapiens, UniProt P32297); experiment: Inhibition of [3H]nicotine binding to alpha3 nicotinic acetylcholine receptor in Homo sapiens (human) SH-SY5Y cells co-expressing beta2beta4alpha5 Nicotinic acetylcholine receptor subunits; type: cell-based
Neuronal acetylcholine receptor subunit alpha-3, sequence (P32297 whole entry): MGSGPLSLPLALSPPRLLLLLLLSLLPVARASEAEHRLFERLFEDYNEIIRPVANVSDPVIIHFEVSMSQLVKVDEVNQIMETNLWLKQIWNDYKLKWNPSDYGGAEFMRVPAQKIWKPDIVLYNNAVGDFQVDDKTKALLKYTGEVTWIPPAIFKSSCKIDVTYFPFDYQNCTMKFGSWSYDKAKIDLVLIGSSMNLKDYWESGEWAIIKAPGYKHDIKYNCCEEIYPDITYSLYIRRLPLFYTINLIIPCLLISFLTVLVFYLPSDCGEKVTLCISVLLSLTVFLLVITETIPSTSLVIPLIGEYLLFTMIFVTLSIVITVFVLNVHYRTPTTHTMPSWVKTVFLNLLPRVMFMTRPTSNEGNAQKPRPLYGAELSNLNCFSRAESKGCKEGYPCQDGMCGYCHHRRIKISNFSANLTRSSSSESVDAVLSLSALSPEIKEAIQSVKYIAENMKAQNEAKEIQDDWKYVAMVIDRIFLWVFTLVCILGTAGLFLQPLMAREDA

[10] = molecular target: Acetylcholine receptor subunit alpha (Homo sapiens) (UniProt P02708); experiment: Inhibition of […] binding to alpha1 nicotinic acetylcholine receptor in Homo sapiens (human) TE671 cells co-expressing gammaalpha1deltabeta1 nicotinic acetylcholine receptor at >300 uM; type: cell-based; conditions: TE-671
Acetylcholine receptor subunit alpha (Homo sapiens), sequence (P02708 whole entry): as the sequence (P02708 whole entry, one chain of several) above

N=C1SCCN1Cc1ccc(Cl)nc1 [DESCYANOTHIACLOPRID]
IC50 [1]: 6 µM
Retention_time [2]: 2.84 min
IC50 [3]: 200 nM
IC50 [4]: 4.4 nM
IC50 [5]: 6 µM
LD50 [6]: 0.7 mg/kg
Retention_time [7]: 3 min
Retention_time [8]: 4.23 min
LD50 (Musca domestica): > 5 mg/kg

CN1CCC[C@H]1c1cccnc1 [NICOTINE]
IC50 [1]: 21 µM
Retention_time [2]: 3.16 min
IC50 [3]: 4000 nM
LD50 [6]: 6 mg/kg
Retention_time [7]: 3.18 min
Retention_time [8]: 11.23 min
LD50 (Musca domestica): > 50 mg/kg

O=[N+]([O-])NC1=NCCN1Cc1ccc(Cl)nc1 [IMIDACLOPRID]
IC50 [1]: > 300 µM
Retention_time [2]: 4.87 min
IC50 [3]: 4.6 nM
IC50 [4]: 2600 nM
IC50 [9]: 14000 nM
IC50 [5]: 270 µM
LD50 [6]: 40 mg/kg
Retention_time [7]: 4.84 min
Retention_time [8]: 4.82 min

O=[N+]([O-])/N=C1\NCCN1Cc1ccc(Cl)nc1 [IMIDACLOPRID]
inhibition [10]: 39%
LD50 (Musca domestica): 0.02 mg/kg

N=C1NCCN1Cc1ccc(Cl)nc1 [DESNITROIMIDACLOPRID]
IC50 [1]: 11 µM
Retention_time [2]: 2.8 min
IC50 [3]: 1530 nM
IC50 [4]: 8.2 nM
IC50 [9]: 14 nM
IC50 [5]: 9.9 µM
LD50 [6]: 6 mg/kg
Retention_time [7]: 2.9 min
Retention_time [8]: 4.24 min
LD50 (Musca domestica): > 5 mg/kg

Clc1ccc(C2CC3CCC2N3)cn1 (racemic) [EPIBATIDINE]
IC50 [1]: 0.16 µM
IC50 [3]: 430 nM
IC50 [4]: 0.037 nM
IC50 [5]: 0.031 µM
LD50 [6]: 0.06 mg/kg
LD50 (Musca domestica): > 25 mg/kg

N=c1sccn1Cc1ccc(Cl)nc1
IC50 [1]: 8 µM
Retention_time [2]: 2.98 min
IC50 [3]: 185 nM
IC50 [4]: 1.4 nM
IC50 [5]: 4 µM
LD50 [6]: 0.7 mg/kg
Retention_time [7]: 3.02 min
Retention_time [8]: 4.21 min
LD50 (Musca domestica): > 5 mg/kg

O=[N+]([O-])/C=C1/NCCCN1Cc1ccc(Cl)nc1
IC50 [1]: 81 µM
IC50 [3]: 0.37 nM
IC50 [4]: 80 nM
IC50 [9]: 180 nM
IC50 [5]: 1 µM
LD50 [6]: 10 mg/kg
LD50 (Musca domestica): 0.08 mg/kg

N#C/N=C1\SCCN1Cc1ccc(Cl)nc1 [THIACLOPRID]
IC50 [1]: 120 µM
Retention_time [2]: 6.07 min
IC50 [3]: 2.7 nM
IC50 [4]: 860 nM
IC50 [5]: 100 µM
LD50 [6]: 25 mg/kg
Retention_time [7]: 6.06 min
Retention_time [8]: 6.05 min
LD50 (Musca domestica): 0.03 mg/kg
